Data taken from ChEMBL document CHEMBL1139831, “The influence of modifications in imide fragment structure on 5-HT(1A) and 5-HT(7) receptor affinity and in vivo pharmacological properties of some new 1-(m-trifluoromethylphenyl)piperazines” (Bioorg Med Chem, 2007).

How the values were obtained:
Mus musculus [1] = experiment: Effect on locomotor activity in Swiss Albino mouse assessed as number of crossings in 6 mins at 5 mg/kg administered 30 mins before the test; type: functional
Outline: (§1)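 Male Albino Swiss mice (24–28 g) given compound ip (suspension in 1% aqueous Tween 80, 10 ml/kg). Animals housed singly in plastic cages in a multichannel photobeam activity monitor. Ambulation crossings counted over first 6 min and over 30-min session. n = 9-10/group; one-way ANOVA then Dunnett's test.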

[2] = Displacement of [3H]prazosin from adrenergic alpha1 receptor in rat cortical membranes; type: cell membranes, Membrane
Outline: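 Rat cortical membranes with [3H]-prazosin; phentolamine defines nonspecific binding. 7–9 drug concentrations in triplicate, at least three separate experiments; stopped by GF/B filtration with three ice-cold buffer washes, bound radioactivity by liquid scintillation counting; Ki from non-linear regression and Cheng-Prusoff equation.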

Mus musculus [3] = experiment: Effect on locomotor activity in Swiss Albino mouse assessed as number of crossings in 6 mins at 10 mg/kg administered 30 mins before the test; type: functional; outline: as §1
Mus musculus [4] = experiment: Antidepressant activity in Swiss Albino mouse assessed as immobility time during final 4 mins of 6 mins session at 10 mg/kg administered 30 mins before the test by forced-swimming test; type: functional
Outline: (§2)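 Male Albino Swiss mice (24–28 g), compound given ip in 1% aqueous Tween 80 (10 ml/kg), 30 min before test. Mouse placed singly in glass cylinder (25 cm high, 10 cm diameter) holding 6 cm water at 23–25 °C for 6 min; immobility (floating, only small head-keeping movements) timed over last 4 min. n = 9-10 per group; one-way ANOVA then Dunnett's test.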

Mus musculus [5] = experiment: Effect on locomotor activity in Swiss Albino mouse assessed as number of crossings in 30 mins at 5 mg/kg administered 30 mins before the test; type: functional
Outline: (§3)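 Male Albino Swiss mice given compound ip (1% Tween 80, 10 ml/kg) 30 min before placement singly in plastic cages in a multichannel photobeam activity monitor; ambulation crossings counted over the first 6 min and over a 30 min session. n = 9-10 per group; ANOVA then Dunnett's test.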

Mus musculus [6] = experiment: Effect on locomotor activity in Swiss Albino mouse assessed as number of crossings in 30 mins at 10 mg/kg administered 30 mins before the test; type: functional; outline: as §3
Mus musculus [7] = experiment: Anxiolytic activity in Swiss Albino mouse assessed as number of punished crossings for 60 secs at 2.5 mg/kg administered 30 mins before the test by four-plate test; type: functional
Outline: (§4)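 Male Albino Swiss mice (24–28 g), compound suspended in 1% aqueous Tween 80, given ip (10 ml/kg). Mouse placed in box with four metal floor plates, 15 s exploration, then floor electrified (120 V, 0.5 s) at each plate-to-plate crossing, no new shock for 3 s. Punished crossings counted over 60 s. n = 9-10/group; one-way ANOVA then Dunnett's test.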

Mus musculus [8] = experiment: Anxiolytic activity in Swiss Albino mouse assessed as number of punished crossings for 60 secs at 10 mg/kg administered 30 mins before the test by four-plate test; type: functional; outline: as §4
Mus musculus [9] = experiment: Anxiolytic activity in Swiss Albino mouse assessed as number of punished crossings for 60 secs at 5 mg/kg administered 30 mins before the test by four-plate test; type: functional
Outline: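 Male Albino Swiss mice dosed ip (1% aqueous Tween 80, 10 ml/kg) 30 min beforehand. Opaque box floored with four metal plates; 15 s free exploration, then each plate-to-plate crossing triggers a 0.5 s, 120 V floor shock, with no new shock for 3 s if running continues. Punished crossings counted over 60 s; n = 9-10, ANOVA plus Dunnett's test.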

[10] = target: 5-hydroxytryptamine receptor 7 (Homo sapiens, UniProt P34969); experiment: Displacement of [3H]5-CT from human 5HT7 expressed in HEK293 cells; type: cell-based
5-hydroxytryptamine receptor 7, sequence (P34969 whole entry): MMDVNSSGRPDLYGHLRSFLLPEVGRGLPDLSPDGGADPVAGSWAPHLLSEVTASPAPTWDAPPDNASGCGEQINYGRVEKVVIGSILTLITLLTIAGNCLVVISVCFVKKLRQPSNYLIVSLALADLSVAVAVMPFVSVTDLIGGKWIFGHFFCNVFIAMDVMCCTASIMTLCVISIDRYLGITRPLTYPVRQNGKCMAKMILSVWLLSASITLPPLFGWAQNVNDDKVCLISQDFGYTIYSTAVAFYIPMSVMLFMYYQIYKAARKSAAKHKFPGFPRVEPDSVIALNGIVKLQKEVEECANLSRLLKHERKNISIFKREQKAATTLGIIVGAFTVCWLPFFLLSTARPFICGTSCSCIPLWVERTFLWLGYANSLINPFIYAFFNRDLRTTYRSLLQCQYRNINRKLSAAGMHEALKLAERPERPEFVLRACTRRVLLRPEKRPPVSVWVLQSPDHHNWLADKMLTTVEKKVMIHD
Outline: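 HEK293 cells stably transfected with human 5-HT7(b) cDNA; membranes (10 µg protein) incubated 1 h at 37 °C in 50 mM Tris-HCl pH 7.4 with 4 mM MgCl2, 0.1 mM pargyline, 0.1% ascorbic acid, 0.5 nM [3H]-5-CT and 7–9 test concentrations in triplicate; 10 µM 5-HT defines nonspecific binding. GF/B filtration, scintillation counting; Ki via Cheng-Prusoff from ≥3 experiments.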

Mus musculus [11] = experiment: Antidepressant activity in Swiss Albino mouse assessed as immobility time during final 4 mins of 6 mins session at 5 mg/kg administered 30 mins before the test by forced-swimming test; type: functional; outline: as §2
Mus musculus [12] = organism: Mus musculus; conditions: Swiss Albino, 5 mg/kg
Mus musculus [13] = organism: Mus musculus; conditions: Swiss Albino, 5 mg/kg; remark: listed apart in the source
Rattus norvegicus [14] = experiment: Effect on lower lip retraction in Wistar rat at 20 mg/kg; type: functional
Outline: (§5)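 Male Wistar rats (290–310 g) dosed ip in 1% Tween 80 (2 ml/kg), caged singly; lower lip retraction scored 15, 30 and 45 min after dosing as 0 (incisors not visible), 0.5 (partly) or 1 (completely visible), totals up to 3 per rat. n = 6 per group; one-way ANOVA followed by Dunnett's test.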

Rattus norvegicus [15] = experiment: Effect on 8-OH-DPAT-induced lower lip retraction in Wistar rat at 10 mg/kg; type: functional
Mus musculus [16] = organism: Mus musculus; conditions: Swiss Albino, 10 mg/kg
Mus musculus [17] = organism: Mus musculus; conditions: Swiss Albino, 10 mg/kg; remark: listed apart in the source
Rattus norvegicus [18] = experiment: Effect on 8-OH-DPAT-induced lower lip retraction in Wistar rat at 20 mg/kg; type: functional
Rattus norvegicus [19] = experiment: Effect on lower lip retraction in Wistar rat at 10 mg/kg; type: functional; outline: as §5
Mus musculus [20] = organism: Mus musculus; conditions: Swiss Albino, 10 mg/kg; remark: listed apart in the source
D(2) dopamine receptor = D(2) dopamine receptor (Rattus norvegicus, UniProt P61169); experiment: Displacement of [3H]spiperone from dopamine D2 receptor in rat striatal membranes; type: cell membranes, Membrane
D(2) dopamine receptor, sequence (P61169 whole entry): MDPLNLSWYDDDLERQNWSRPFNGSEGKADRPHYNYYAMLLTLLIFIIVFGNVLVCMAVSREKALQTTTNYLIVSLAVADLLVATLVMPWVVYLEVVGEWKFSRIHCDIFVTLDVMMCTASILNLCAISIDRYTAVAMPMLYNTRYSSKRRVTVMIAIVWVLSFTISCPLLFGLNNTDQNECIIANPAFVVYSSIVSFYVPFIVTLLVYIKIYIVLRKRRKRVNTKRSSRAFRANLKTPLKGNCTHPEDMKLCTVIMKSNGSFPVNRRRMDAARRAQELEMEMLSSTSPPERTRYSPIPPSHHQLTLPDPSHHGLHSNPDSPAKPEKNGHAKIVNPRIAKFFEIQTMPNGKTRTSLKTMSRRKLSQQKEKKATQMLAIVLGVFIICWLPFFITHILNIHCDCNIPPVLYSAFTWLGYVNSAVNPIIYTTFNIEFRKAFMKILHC
Outline: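 Competition binding on rat striatal membranes using [3H]-spiperone, butaclamol for nonspecific binding; filtration through GF/B filters and scintillation counting. Run at two compound concentrations, each in triplicate, and affinity expressed as estimated Ki.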

Mus musculus [21] = organism: Mus musculus; conditions: Swiss Albino, 5 mg/kg; remark: listed apart in the source
Mus musculus [22] = organism: Mus musculus; conditions: Swiss Albino, 5 mg/kg; remark: listed apart in the source
Mus musculus [23] = organism: Mus musculus; conditions: Swiss Albino, 10 mg/kg; remark: listed apart in the source
[24] = target: T1, 5-hydroxytryptamine receptor 1A (Rattus norvegicus, UniProt P19327); experiment: Displacement of [3H]8-OH-DPAT from 5HT1A in rat hippocampal membranes; type: cell membranes, Hippocampus, Membrane
T1 sequence (P19327 whole entry): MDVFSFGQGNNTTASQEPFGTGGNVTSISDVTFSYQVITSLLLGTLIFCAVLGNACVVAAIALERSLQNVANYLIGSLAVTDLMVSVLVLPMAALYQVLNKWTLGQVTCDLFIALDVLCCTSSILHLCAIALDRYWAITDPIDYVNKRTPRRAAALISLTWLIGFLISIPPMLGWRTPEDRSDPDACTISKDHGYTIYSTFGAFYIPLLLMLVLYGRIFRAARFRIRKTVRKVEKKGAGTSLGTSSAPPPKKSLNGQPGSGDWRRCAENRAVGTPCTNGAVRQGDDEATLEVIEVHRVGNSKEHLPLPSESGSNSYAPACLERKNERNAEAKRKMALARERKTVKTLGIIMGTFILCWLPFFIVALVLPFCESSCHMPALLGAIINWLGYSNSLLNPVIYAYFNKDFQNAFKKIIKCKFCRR
Outline: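 Rat hippocampal membranes, [3H]-8-OH-DPAT as radioligand, 5-HT defining nonspecific binding. 7–9 drug concentrations run in triplicate, at least three separate experiments. Filtration through GF/B filters with three ice-cold buffer washes, scintillation counting. Ki from non-linear regression of binding isotherms via Cheng-Prusoff equation.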

Mus musculus [25] = organism: Mus musculus; conditions: Swiss Albino, 10 mg/kg; remark: listed apart in the source
Mus musculus [26] = organism: Mus musculus; conditions: Swiss Albino, 10 mg/kg; remark: listed apart in the source
Mus musculus [27] = organism: Mus musculus; conditions: Swiss Albino, 20 mg/kg
Mus musculus [28] = organism: Mus musculus; conditions: Swiss Albino, 10 mg/kg; remark: listed apart in the source
Mus musculus [29] = organism: Mus musculus; conditions: Swiss Albino, 20 mg/kg; remark: listed apart in the source
Mus musculus [30] = organism: Mus musculus; conditions: Swiss Albino, 20 mg/kg; remark: listed apart in the source
Mus musculus [31] = organism: Mus musculus; conditions: Swiss Albino, 20 mg/kg; remark: listed apart in the source
Mus musculus [32] = organism: Mus musculus; conditions: Swiss Albino, 20 mg/kg; remark: listed apart in the source
Mus musculus [33] = organism: Mus musculus; conditions: Swiss Albino, 2.5 mg/kg
Rattus norvegicus [34] = experiment: Effect on lower lip retraction in Wistar rat at 5 mg/kg; type: functional; outline: as §5
Mus musculus [35] = organism: Mus musculus; conditions: Swiss Albino, 2.5 mg/kg; remark: listed apart in the source
Mus musculus [36] = organism: Mus musculus; conditions: Swiss Albino, 5 mg/kg; remark: listed apart in the source
Mus musculus [37] = organism: Mus musculus; conditions: Swiss Albino, 5 mg/kg; remark: listed apart in the source
Mus musculus [38] = organism: Mus musculus; conditions: Swiss Albino, 2.5 mg/kg; remark: listed apart in the source
Mus musculus [39] = organism: Mus musculus; conditions: Swiss Albino, 2.5 mg/kg; remark: listed apart in the source
Rattus norvegicus [40] = experiment: Effect on 8-OH-DPAT-induced lower lip retraction in Wistar rat at 5 mg/kg; type: functional
Mus musculus [41] = experiment: Anxiolytic activity in Swiss Albino mouse assessed as number of punished crossings for 60 secs at 1.25 mg/kg administered 30 mins before the test by four-plate test; type: functional; outline: as §4

| SMILES | Ki [2] [nM] | Activity (Mus musculus [7]) | Activity (Mus musculus [9]) | Ki [10] [nM] | deltaT (Mus musculus [12]) [°C] | deltaT (Mus musculus [13]) [°C] | Activity (Rattus norvegicus [14]) | Activity (Rattus norvegicus [15]) | deltaT (Mus musculus [16]) [°C] | deltaT (Mus musculus [17]) [°C] | Activity (Rattus norvegicus [18]) | Activity (Rattus norvegicus [19]) | Ki (D(2) dopamine receptor) [nM] | deltaT (Mus musculus [21]) [°C] | deltaT (Mus musculus [22]) [°C] | deltaT (Mus musculus [23]) [°C] | Ki [24] [nM] | deltaT (Mus musculus [25]) [°C] | further results |
| --- | --- | --- | --- | --- | --- | --- | --- | --- | --- | --- | --- | --- | --- | --- | --- | --- | --- | --- | --- |
| CC1(C)CC(=O)N(CCCCN2CCN(c3cccc(C(F)(F)F)c3)CC2)C(=O)C1 | 127 | 5.3 | 6.9 | 46 | – | – | – | – | – | – | – | – | – | – | – | – | – | – | Activity (Mus musculus [1]): 121.7; Activity (Mus musculus [3]): 23; Activity (Mus musculus [4]): 112.1 s; Activity (Mus musculus [5]): 730.8; Activity (Mus musculus [6]): 265.1; Activity (Mus musculus [8]): 7.6; Activity (Mus musculus [11]): 157.7 s |
| O=C1C2CC=CCC2C(=O)N1C1CCC(N2CCN(c3cccc(C(F)(F)F)c3)CC2)CC1 (stereo not given) | 43 | – | – | 335 | -0.7 | -0.4 | 1.3 | 2.1 | -1.7 | -1 | 1.9 | 0.7 | 4680 | -0.4 | -0.1 | -1.1 | 1.5 | -1.3 | deltaT (Mus musculus [20]): -0.5 °C; deltaT (Mus musculus [26]): -0.3 °C |
| O=C1C2CC=CCC2C(=O)N1CCCCN1CCN(c2cccc(C(F)(F)F)c2)CC1 (cis isomer) | 73 | – | – | 31 | – | – | 1.8 | 1.9 | -0.3 | -0.6 | 0.5 | 1.4 | 2720 | – | – | -0.9 | 34 | -0.2 | deltaT (Mus musculus [27]): -1.2 °C; deltaT (Mus musculus [28]): -0.6 °C; deltaT (Mus musculus [29]): -1.3 °C; deltaT (Mus musculus [30]): -1.5 °C; deltaT (Mus musculus [31]): -1.6 °C; deltaT (Mus musculus [32]): -1.5 °C |
| O=C1C2=C(CCCC2)C(=O)N1C1CCC(N2CCN(c3cccc(C(F)(F)F)c3)CC2)CC1 (stereo not given) | 4 | – | – | > 5000 | -1.2 | -1.4 | 2 | 1.9 | – | – | 1.8 | 2 | 2640 | -0.7 | -0.3 | – | 0.3 | – | deltaT (Mus musculus [33]): -0.4 °C; Activity (Rattus norvegicus [34]): 1.8; deltaT (Mus musculus [35]): 0.1 °C; deltaT (Mus musculus [36]): 0.1 °C; deltaT (Mus musculus [37]): 0.2 °C; deltaT (Mus musculus [38]): -0.5 °C; deltaT (Mus musculus [39]): -0.4 °C; Activity (Rattus norvegicus [40]): 2.5 |
| CN1C(=O)CN=C(c2ccccc2)c2cc(Cl)ccc21 [DIAZEPAM] | – | 6.8 | 6.7 | – | – | – | – | – | – | – | – | – | – | – | – | – | – | – | Activity (Mus musculus [41]): 5.5 |
